Calls of active or inactive are those of the source. No cut-off for these calls is given here.
Legend:
[1] = biological target: T1, Tyrosine-protein phosphatase non-receptor type 1 (Homo sapiens, UniProt P18031); assay: Inhibition of PTP1B assessed as para-nitrophenyl phosphate catalyzed hydrolysis of para-nitrophenol by p-NPP assay
T1 sequence (P18031 whole entry): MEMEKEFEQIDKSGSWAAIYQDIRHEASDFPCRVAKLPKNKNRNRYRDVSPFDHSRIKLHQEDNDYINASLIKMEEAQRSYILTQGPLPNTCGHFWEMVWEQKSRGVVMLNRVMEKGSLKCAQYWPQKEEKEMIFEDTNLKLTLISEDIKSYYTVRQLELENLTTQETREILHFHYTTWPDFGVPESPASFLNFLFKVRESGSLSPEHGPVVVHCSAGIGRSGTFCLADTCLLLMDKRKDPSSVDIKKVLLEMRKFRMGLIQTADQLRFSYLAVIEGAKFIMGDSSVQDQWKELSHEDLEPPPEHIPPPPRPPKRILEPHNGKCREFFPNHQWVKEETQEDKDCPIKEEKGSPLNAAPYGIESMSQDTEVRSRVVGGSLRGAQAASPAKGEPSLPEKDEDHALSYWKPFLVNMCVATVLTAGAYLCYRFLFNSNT
How it was run: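 Enzymatic pNPP assay: initial rate of PTP1B-catalyzed pNPP hydrolysis read at 405 nm. IC50 determined at a fixed pNPP concentration of 1 mM. n = 3, mean ± SD.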

[2] = biological target: T2, Tyrosine-protein phosphatase non-receptor type 2 (Homo sapiens, UniProt P17706); assay: Inhibition of TCPTP
T2 sequence (P17706 whole entry): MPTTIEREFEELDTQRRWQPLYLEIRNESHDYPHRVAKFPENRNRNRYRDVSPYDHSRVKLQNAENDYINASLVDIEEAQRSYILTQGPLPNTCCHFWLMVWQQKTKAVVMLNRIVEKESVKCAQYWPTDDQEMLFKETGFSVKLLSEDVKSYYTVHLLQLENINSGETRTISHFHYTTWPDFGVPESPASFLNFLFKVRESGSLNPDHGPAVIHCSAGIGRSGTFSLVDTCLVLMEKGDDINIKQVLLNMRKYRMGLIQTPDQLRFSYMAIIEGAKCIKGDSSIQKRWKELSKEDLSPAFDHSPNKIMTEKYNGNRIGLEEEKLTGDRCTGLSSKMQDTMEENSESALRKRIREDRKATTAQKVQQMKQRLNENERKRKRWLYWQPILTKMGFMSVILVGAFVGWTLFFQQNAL

[3] = Selectivity ratio of IC50 for CD45 to IC50 for PTP1B
[4] = Selectivity ratio of IC50 for LAR to IC50 for PTP1B
[5] = Selectivity ratio of IC50 for SHP1 to IC50 for PTP1B
[6] = Selectivity ratio of IC50 for SHP2 to IC50 for PTP1B
[7] = Selectivity ratio of IC50 for PTPalpha to IC50 for PTP1B
[8] = Selectivity ratio of IC50 for TCPTP to IC50 for PTP1B
Mus musculus = assay: Antidiabetic activity in fasted C57BL/6J mouse assessed as reduction in serum AUC glucose level at 20 mg/kg, po after 240 mins by intraperitoneal glucose tolerance test relative to control; type: functional
How it was run: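 Overnight-fasted male C57BL/6J mice dosed orally at 20 mg/kg 0.5 h before an intraperitoneal glucose load of 1.5 g/kg. Blood taken at 0, 30, 60, 120 and 240 min, and serum glucose measured promptly by GOD-POD method in duplicate. AUC 0–240 min compared with vehicle control. Two-way ANOVA with Bonferroni post test, mean ± SEM.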

[9] = Tmax in fasted C57BL/6J mouse at 20 mg/kg, po; type: ADME, organism-based; set-up: dose 20 mg/kg, route oral; settings: in vivo
How it was run: (§1)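 Male C57BL/6J mice (n = 6), fasted overnight, single 20 mg/kg dose by body weight, given po or iv. Plasma separated at 4 °C, stored at −70 °C, then quantified by LC–MS/MS. %F taken from po AUC relative to iv AUC. Mean ± SD.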

[10] = Cmax in fasted C57BL/6J mouse at 20 mg/kg, po; type: ADME, organism-based; set-up: dose 20 mg/kg, route oral; settings: in vivo; how it was run: as §1
[11] = Half life in fasted C57BL/6J mouse at 20 mg/kg, po; type: ADME, organism-based; set-up: dose 20 mg/kg, route oral; settings: in vivo; how it was run: as §1
[12] = AUC (0 to infinity) in fasted C57BL/6J mouse at 20 mg/kg, po; type: ADME, organism-based; set-up: time infinity, dose 20 mg/kg, route oral; settings: plasma; how it was run: as §1
[13] = Oral bioavailability in fasted C57BL/6J mouse at 20 mg/kg; type: ADME, organism-based; settings: in vivo; how it was run: as §1
[14] = AUC in fasted C57BL/6J mouse at 20 mg/kg, iv; type: ADME, organism-based; set-up: dose 20 mg/kg, route intravenous; settings: plasma; how it was run: as §1

Molecule O=C(O)COc1ccc(S(=O)(=O)N(Cc2ccc(-c3csnn3)cc2)Cc2ccc(C3CC(=O)NS3(=O)=O)c(F)c2)cc1 (stereo not given) has an IC50 [1] of 460 nM.

For NS(=O)(=O)C(F)(F)c1ccc(CN(Cc2ccc(-c3csnn3)cc2)S(=O)(=O)c2ccc(OCC(=O)O)cc2)cc1Br, the IC50 [1] was 47 nM.

In the case of NS(=O)(=O)C(F)(F)c1cc2cc(CN(Cc3ccc(-c4csnn4)cc3)S(=O)(=O)c3ccc(OCC(=O)O)cc3)ccc2cc1Br, the IC50 [1] is reported as 39 nM.

Work on O=C(O)COc1ccc(S(=O)(=O)N(Cc2ccc(-c3csnn3)cc2)Cc2ccc3cc(Br)c(C(F)(F)P(=O)(O)O)cc3c2)cc1 yielded an IC50 [1] of 17 nM.

O=C(O)COc1ccc(S(=O)(=O)N(Cc2ccc(-c3csnn3)cc2)Cc2ccc(C(F)(F)P(=O)(O)O)c(F)c2)cc1 showed an IC50 [1] of 35 nM, an IC50 [2] of 870 nM and a Ratio IC50 [3] greater than 5000. For the same molecule, the Ratio IC50 [4] was greater than 5000, the Ratio IC50 [5] was greater than 5000 and the Ratio IC50 [6] was greater than 5000. The Ratio IC50 [7] was greater than 5000 and the Ratio IC50 [8] was 24.

In the case of O=C(O)COc1ccc(S(=O)(=O)N(Cc2ccc(-c3csnn3)cc2)Cc2ccc(F)c(C(F)(F)P(=O)(O)O)c2)cc1, the IC50 [1] is reported as 141 nM.

Work on O=C(c1ccccc1)C(Cc1ccc2cc(Br)c(C(F)(F)P(=O)(O)O)cc2c1)(Cc1ccc2cc(Br)c(C(F)(F)P(=O)(O)O)cc2c1)n1nnc2ccccc21 yielded a Ratio IC50 [8] of 116.

O=C(O)COc1ccc(S(=O)(=O)N(Cc2ccc(-c3csnn3)cc2)Cc2ccc3cc(Br)c(C(F)(F)P(=O)(O)O)cc3n2)cc1 showed an IC50 [1] of 18 nM.

Work on NS(=O)(=O)C(F)(F)c1cc2cc(CN(Cc3ccc(-c4csnn4)cc3)S(=O)(=O)c3ccc(OCC(=O)O)cc3)ccc2cc1F yielded an IC50 [1] of 35 nM.

Molecule O=C(O)COc1ccc(S(=O)(=O)N(Cc2ccc(-c3csnn3)cc2)Cc2ccc(C3CC(=O)NS3(=O)=O)cc2)cc1 (stereo not given) has an IC50 [1] of 500 nM.

For O=C(O)COc1ccc(S(=O)(=O)N(Cc2ccc(-c3csnn3)cc2)Cc2ccc(Br)c(C(F)(F)P(=O)(O)O)c2)cc1, the IC50 [1] was 288 nM.

NS(=O)(=O)C(F)(F)c1cc2nc(CN(Cc3ccc(-c4csnn4)cc3)S(=O)(=O)c3ccc(OCC(=O)O)cc3)ccc2cc1Br gave an IC50 [1] of 41 nM.

Work on O=C(O)COc1ccc(S(=O)(=O)N(Cc2ccc(-c3csnn3)cc2)Cc2ccc3cc(F)c(C(F)(F)P(=O)(O)O)cc3c2)cc1 yielded an IC50 [1] of 9 nM, an IC50 [2] of 870 nM and a Ratio IC50 [3] greater than 5000. The Ratio IC50 [4] was greater than 5000, the Ratio IC50 [5] was greater than 5000 and the Ratio IC50 [6] was greater than 5000. The Ratio IC50 [7] was greater than 5000, the Ratio IC50 [8] was 96 and the Activity (Mus musculus) was 52.8 mg/dL. For the same molecule, the Tmax [9] was 18.6 min, the Cmax [10] was 6300 ng/mL and the half-life [11] was 418 min. The AUC(0-inf) [12] was 8910 ng·h/mL, the bioavailability [13] was 6.51% and the AUC [14] was 137000 ng·h/mL.

For O=C(O)COc1ccc(S(=O)(=O)N(Cc2ccc(-c3csnn3)cc2)Cc2ccc(C(F)(F)P(=O)(O)O)cc2)cc1, the Ratio IC50 [8] was 7 and the Activity (Mus musculus) was “inactive”.

In the case of Cc1cc(CN(Cc2ccc(-c3csnn3)cc2)S(=O)(=O)c2ccc(OCC(=O)O)cc2)ccc1C1CC(=O)NS1(=O)=O (stereo not given), the IC50 [1] is reported as 470 nM.

O=C(O)COc1ccc(S(=O)(=O)N(Cc2ccc(-c3csnn3)cc2)Cc2ccc3cc(F)c(C(F)(F)P(=O)(O)O)cc3n2)cc1 showed an IC50 [1] of 11 nM, an IC50 [2] of 990 nM and a Ratio IC50 [3] greater than 5000. It also gave a Ratio IC50 [4] greater than 5000, a Ratio IC50 [5] greater than 5000 and a Ratio IC50 [6] greater than 5000. It also gave a Ratio IC50 [7] greater than 5000, a Ratio IC50 [8] of 90 and an Activity (Mus musculus) of 19.18 mg/dL. For the same molecule, the Tmax [9] was 41.4 min, the Cmax [10] was 960 ng/mL and the half-life [11] was 59.4 min. The AUC(0-inf) [12] was 1320 ng·h/mL, the bioavailability [13] was 0.9% and the AUC [14] was 147000 ng·h/mL.

With NS(=O)(=O)C(F)(F)c1ccc(CN(Cc2ccc(-c3csnn3)cc2)S(=O)(=O)c2ccc(OCC(=O)O)cc2)cc1F the IC50 [1] was 31 nM, the IC50 [2] was 620 nM and the Ratio IC50 [3] was greater than 5000. The Ratio IC50 [4] was greater than 5000, the Ratio IC50 [5] was greater than 5000 and the Ratio IC50 [6] was greater than 5000. It also gave a Ratio IC50 [7] greater than 5000 and a Ratio IC50 [8] of 20.

Work on NS(=O)(=O)C(F)(F)c1cc2nc(CN(Cc3ccc(-c4csnn4)cc3)S(=O)(=O)c3ccc(OCC(=O)O)cc3)ccc2cc1F yielded an IC50 [1] of 38 nM.

With O=C(O)COc1ccc(S(=O)(=O)N(Cc2ccc(-c3csnn3)cc2)Cc2ccc(C(F)(F)P(=O)(O)O)c(Br)c2)cc1 the IC50 [1] was 50 nM, the IC50 [2] was 750 nM and the Ratio IC50 [3] was greater than 5000. It also gave a Ratio IC50 [4] greater than 5000, a Ratio IC50 [5] greater than 5000 and a Ratio IC50 [6] greater than 5000. For the same molecule, the Ratio IC50 [7] was greater than 5000 and the Ratio IC50 [8] was 15.

O=C(O)COc1ccc(S(=O)(=O)N(Cc2ccc(-c3csnn3)cc2)Cc2ccc(C3CC(=O)NS3(=O)=O)c(Br)c2)cc1 (stereo not given) showed an IC50 [1] of 480 nM.

— ChEMBL document CHEMBL1938308, “Discovery of potent, selective and orally bioavailable triaryl-sulfonamide based PTP1B inhibitors” (Bioorg Med Chem Lett, 2012)
